Results on one molecule are retold here after ChEMBL document CHEMBL4028805, “Phenylthiazole Antibacterial Agents Targeting Cell Wall Synthesis Exhibit Potent Activity in Vitro and in Vivo against Vancomycin-Resistant Enterococci” (J Med Chem, 2017).

One data set deals with HRT-18 cell line. Put plainly: Cytotoxicity against human HRT18 cells assessed as reduction in cell viability up to 20 ug/ml after 2 hrs by MTS assay. The note with it: hrt-18, 2 h. Format: cell-based. The essentials:
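HRT-18 cells maintained in RPMI-1640 with 10% fetal horse serum at 37 °C, 5% CO2. Exposed to 5, 10, 20 or 40 μg/mL for 2 or 24 h, then MTS added and absorbance read at 490 nm. Viability expressed relative to untreated cells, n ≥ 3, one-way ANOVA with Dunnett's test.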

In data set [1] the test system is Enterococcus faecalis. Put plainly: Potentiation of gentamicin-induced antibacterial activity against Enterococcus faecalis ATCC 51299 assessed as gentamicin MIC preincubated for 30 mins followed by gentamicin addition measured after 18 to 21 hrs. Format: functional. The essentials: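 Enterococcal suspensions at 5×10^5 CFU/mL preincubated with compound at ½ × MIC for 30 min at room temperature.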

Data set [2] has as its system Enterococcus faecalis. Put plainly: Synergistic antimicrobial activity against Enterococcus faecalis ATCC 51299 after 20 hrs in presence of linezolid by checkerboard assay. Format: functional. The essentials:
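Checkerboard in TSB with a starting inoculum of 1×10^5 CFU/mL. Compound and antibiotic diluted from 2× or 4× MIC along perpendicular axes. Incubated 20 h at 37 °C. ΣFIC calculated: ≤0.5 synergy, >0.5 to <2 additive, 2–4 indifference, >4 antagonism.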

Another data set concerns Escherichia coli. Put plainly: Antibacterial activity against tolC deficient Escherichia coli assessed as cell lysis at 25 ug/ml after 30 mins in presence of sucrose by FM4-64/DAPI/SYTOX Green staining-based deconvolution microscopic analysis. Format: functional.
Data set [3] concerns Enterococcus faecalis. Put plainly: Synergistic antimicrobial activity against Enterococcus faecalis ATCC 51299 after 20 hrs in presence of ciprofloxacin by checkerboard assay. Format: functional. In short, it runs like this:
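Checkerboard assay. McFarland 0.5 suspension diluted in TSB to 1 × 10^5 CFU/mL. Compound diluted along one plate axis and antibiotic along the other, each starting at 2× or 4× MIC. Incubated 20 h at 37 °C, MIC read as no visible growth. Synergy defined as ΣFIC ≤0.5, additive >0.5 to <2, indifferent 2–4, antagonistic >4.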

The subject of data set [4] is Enterococcus faecium. Put plainly: Potentiation of vancomycin-induced antibacterial activity against Enterococcus faecium HM-968 assessed as fold reduction in vancomycin MIC preincubated for 30 mins followed by vancomycin addition measured after 18 to 21 hrs. Format: functional. In short, it runs like this:
(§1)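 VRE suspensions at 5×10^5 CFU/mL preincubated with compound at ½ × MIC for 30 min at room temperature. […] Fold reduction calculated as vancomycin MIC alone over MIC in combination.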

For data set [5], the system named is Enterococcus faecalis. Put plainly: Antibacterial activity against Enterococcus faecalis ATCC 31975 at 4 to 8 times MIC after 48 hrs by broth microdillution method. Format: functional. The essentials:
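Single-step resistance selection. Cultures of 5 × 10^8 to 5 × 10^10 CFU/mL spread on TSA containing compound at 2×, 4× or 8× MIC and incubated aerobically at 37 °C for 48 h. Colony MICs rechecked by broth microdilution. Frequency calculated as resistant colonies per inoculum.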

Data set [6] has as its system Enterococcus faecalis. Put plainly: Potentiation of vancomycin-induced antibacterial activity against Enterococcus faecalis HM-934 assessed as fold reduction in vancomycin MIC preincubated for 30 mins followed by vancomycin addition measured after 18 to 21 hrs. Format: functional. In short, it runs like this:
as §1

Data set [7] concerns Acinetobacter baumannii. Put plainly: Antibacterial activity against Acinetobacter baumanii ATCC 19606 after 18 to 22 hrs in absence of colistin by broth microdilution method. Format: functional. The note with it: ATCC 19606 = CIP 70.34 = JCM 6841. In short, it runs like this: (§2)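 Broth microdilution per CLSI guidelines. Gram-negatives grown in TSB. Each strain tested alone and again with colistin at ¼ × MIC to permeabilize the outer membrane. Plates incubated at 37 °C for 18–22 h. MIC read as the lowest concentration showing no visible growth.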

The test system of data set [8] is Enterococcus faecium. Put plainly: Bactericidal activity against vancomycin-resistant Enterococcus faecium ATCC 700221 assessed as bacterial regrowth at 4 times MIC after 22 hrs by time-kill assay. Format: functional. The essentials:
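Late-log cells diluted to ~5 × 10^6 CFU/mL and exposed in triplicate to 4 × MIC, in TSB (E. faecalis HM-201) or BHI (E. faecium ATCC 700221) at 37 °C. Sampled at 0, 2, 4, 6, 8, 10, 12 and 24 h, diluted serially in PBS and plated on TSA or BHI agar. CFU/mL counted after 18–22 h. DMSO served as negative control.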

The subject of data set [9] is Acinetobacter baumannii. Put plainly: Antibacterial activity against Acinetobacter baumanii ATCC 19606 after 18 to 22 hrs in presence of 1/4 times MIC colistin by broth microdilution method. Format: functional. The note with it: ATCC 19606 = CIP 70.34 = JCM 6841. In short, it runs like this:
as §2

Data set [10] in a line: Inhibition of Escherichia coli UPPP expressed in Escherichia coli C41(DE3) using FPP as substrate preincubated for 15 mins followed by substrate addition measured after 20 mins by malachite green assay. The essentials:
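Purified E. coli UPPP (0.125 μM) preincubated 15 min at room temperature with inhibitor (300 to 0.8 μM) in 50 mM HEPES, 150 mM NaCl, 10 mM MgCl2, 0.02% DDM, pH 7.5. Then 35 μM FPP added, 20 min at 37 °C. Released phosphate measured by malachite green at 620 nm after 30 min. IC50 from dose-response curves. Bacitracin used as control.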

The test system of a further data set is Pseudomonas aeruginosa. Put plainly: Antibacterial activity against Pseudomonas aeruginosa ATCC 15442 after 18 to 22 hrs in presence of 1/4 times MIC colistin by broth microdilution method. Format: functional. The essentials:
as §2

In data set [11] the test system is Enterococcus faecium. Put plainly: Antibacterial activity against vancomycin-resistant Enterococcus faecium clinical isolates after 18 to 22 hrs by broth microdilution method. Format: functional. The essentials: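 CLSI broth microdilution against panels of enterococcal isolates. E. faecalis grown in TSB, E. faecium in BHI, 37 °C for 18–22 h. MIC is the lowest concentration without visible growth. MIC50 is the value inhibiting 50% of isolates in each group.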

Data set [12] is described as follows: Induction of proton motive force collapse in Escherichia coli inverted membrane vesicle in presence of ATP-driven PMF generation system by ACMA-based fluorescence assay. Format: functional, cell membranes. The essentials:
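E. coli inverted membrane vesicles (0.1 mg/mL membrane protein) with 2 μM ACMA and 0.5 mM ATP or succinate, in 10 mM HEPES-KOH, 5 mM MgSO4, 100 mM KCl, pH 7.5. Proton gradient followed by ACMA fluorescence (ex 410/em 480 nm). EC50 taken from dose-response curves. CCCP used as reference uncoupler.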

Data set [13] in a line: Inhibition of Escherichia coli UPPS using IPP and FPP as substrate preincubated for 30 mins followed by substrate addition measured after 20 mins by malachite green phosphate assay. In short, it runs like this:
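Purified E. coli UPPS preincubated 30 min at room temperature with inhibitor (200 to 0.2 μM) in 100 mM HEPES, 50 mM NaCl, 0.5 mM MgCl2, 0.02% DDM, pH 7.5. Then 10 μM IPP and FPP added with 0.375 U/mL inorganic phosphatase. Phosphate read by malachite green at 620 nm. IC50 from dose-response curves.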

A further data set has as its system Bacillus subtilis. Put plainly: Antibacterial activity against Bacillus subtilis assessed as misshapen cells at 5 times MIC after 2 hrs in presence of methylsulfonyl methane by phase contrast microscopic analysis. Format: functional. The essentials:
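B. subtilis grown in LB at 37 °C to OD600 ~0.2, then treated at 5 × MIC with MSM for osmotic stabilisation. At 2 h, stained with FM 4-64 (1 μg/mL), DAPI (1 μg/mL) and SYTOX Green (1 μg/mL). Imaged by deconvolution fluorescence and phase contrast microscopy.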

Converted amounts (≈) assume the structure as drawn. The source made the active and inactive calls.

For `CCCCc1ccc(-c2nc(C)c(/C(C)=N/NC(=N)N)s2)cc1`, the Activity result with HRT-18 cell line is “Non-Toxic”. Besides, the outcome in the data set on Enterococcus faecalis [1], in the data set with Enterococcus faecium [4] and with Enterococcus faecalis [6] was inactive. For the same molecule, the “fractional inhibitory concentration index (FICI)” value was determined as 2 in the data set on Enterococcus faecalis [2] and 0.5 with Enterococcus faecalis [3]. Further, the outcome with Escherichia coli, with Enterococcus faecalis [5], with Enterococcus faecium [8] and with Bacillus subtilis was Active. Besides, the figures for the MIC against Acinetobacter baumannii [7], with Acinetobacter baumannii [9] and in the data set on Pseudomonas aeruginosa were 8 µg/mL (≈ 24.3 µM), 1 µg/mL and 1 µg/mL, respectively. Further, the IC50 in data set [10] amounted to 6 µM; in data set [13], 19 µM. The same molecule returned an MIC50 against Enterococcus faecium [11] of 2 µg/mL (≈ 6.07 µM). Besides, in [12], the EC50 is 12 µM.
